# How the values were obtained:
# [1] = Drug concentration in male albino rat thyroid gland assessed as radioactivity per gram of tissue at 20 mg/kg administered as single dose via gastric gavage measured after 72 hrs by autoradiographic analysis; type: ADME, organism-based; set-up: dose 20 mg/kg, dosed compound name [14C]Sunitinib; conditions: in vivo, po
# [2] = Drug concentration in male Lister Hooded pigmented rat pituitary gland assessed as radioactivity per gram of tissue at 20 mg/kg administered as single dose via gastric gavage measured after 72 hrs by autoradiographic analysis; type: ADME, organism-based; set-up: dose 20 mg/kg, dosed compound name [14C]Sunitinib; conditions: in vivo, po
# Zone of skin [3] = experiment: Drug concentration in male Lister Hooded pigmented rat abdomen skin assessed as radioactivity per gram of tissue at 20 mg/kg administered as single dose via gastric gavage measured after 72 hrs by autoradiographic analysis; type: ADME, organism-based; set-up: dose 20 mg/kg, dosed compound name [14C]Sunitinib; conditions: in vivo, po
# [4] = Drug recovery in urine of female Sprague-Dawley rat at 5 mg/kg, iv administered as single dose during 0 to 72 hrs by liquid scintillation counting; type: ADME, organism-based; set-up: dose 5 mg/kg, dosed compound name [14C]Sunitinib, route intravenous; conditions: in vivo
# Rattus norvegicus = experiment: Drug recovery in cage residue of female Sprague-Dawley rat at 5 mg/kg, iv administered as single dose during 0 to 72 hrs by liquid scintillation counting; type: ADME, organism-based; set-up: dose 5 mg/kg, dosed compound name [14C]Sunitinib, route intravenous; conditions: in vivo
# [5] = Drug recovery in urine of female cynomolgus monkey at 6 mg/kg, po administered as single dose during 0 to 336 hrs by liquid scintillation counting; type: ADME, organism-based, Macaca fascicularis; set-up: dose 6 mg/kg, dosed compound name [14C]Sunitinib, route oral; conditions: in vivo
# [6] = Drug recovery in feces of male cynomolgus monkey at 6 mg/kg, po administered as single dose during 0 to 336 hrs by liquid scintillation counting; type: ADME, organism-based, Macaca fascicularis; set-up: dose 6 mg/kg, dosed compound name [14C]Sunitinib, route oral; conditions: in vivo
# Harderian gland = experiment: Drug concentration in female albino rat harderian gland assessed as radioactivity per gram of tissue at 20 mg/kg administered as single dose via gastric gavage measured after 3 hrs by autoradiographic analysis; type: ADME, organism-based; set-up: dose 20 mg/kg, dosed compound name [14C]Sunitinib; conditions: in vivo, po
# Outline: (§1)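 Sprague Dawley albino rats, ca 7-8 weeks old, dosed once by gastric gavage with [14C]sunitinib L-malate (15 mg freebase/kg, 100 µCi/kg). One male and one female killed by CO2 at 3, 6, 24, 72 and 168 h. Carcasses frozen in solid CO2/hexane, embedded and cut into 30 µm sagittal sections, then freeze-dried. Radioactivity quantified by whole-body autoradiography against standards by regression, background subtracted.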
# Thymus [7] = experiment: Drug concentration in male Lister Hooded pigmented rat thymus assessed as radioactivity per gram of tissue at 20 mg/kg administered as single dose via gastric gavage measured after 24 hrs by autoradiographic analysis; type: ADME, organism-based; set-up: dose 20 mg/kg, dosed compound name [14C]Sunitinib; conditions: in vivo, po
# Zone of skin [8] = experiment: Drug concentration in male Lister Hooded pigmented rat abdomen skin assessed as radioactivity per gram of tissue at 20 mg/kg administered as single dose via gastric gavage measured after 24 hrs by autoradiographic analysis; type: ADME, organism-based; set-up: dose 20 mg/kg, dosed compound name [14C]Sunitinib; conditions: in vivo, po
# [9] = Drug concentration in male albino rat skeletal muscle assessed as radioactivity per gram of tissue at 20 mg/kg administered as single dose via gastric gavage measured after 6 hrs by autoradiographic analysis; type: ADME, organism-based; set-up: dose 20 mg/kg, dosed compound name [14C]Sunitinib; conditions: in vivo, po
# Zone of skin [10] = experiment: Drug concentration in male albino rat abdomen skin assessed as radioactivity per gram of tissue at 20 mg/kg administered as single dose via gastric gavage measured after 6 hrs by autoradiographic analysis; type: ADME, organism-based; set-up: dose 20 mg/kg, dosed compound name [14C]Sunitinib; conditions: in vivo, po
# Small intestine = experiment: Drug concentration in male albino rat small intestine assessed as radioactivity per gram of tissue at 20 mg/kg administered as single dose via gastric gavage measured after 6 hrs by autoradiographic analysis; type: ADME, organism-based; set-up: dose 20 mg/kg, dosed compound name [14C]Sunitinib; conditions: in vivo, po
# [11] = Drug concentration in male Lister Hooded pigmented rat skeletal muscle assessed as radioactivity per gram of tissue at 20 mg/kg administered as single dose via gastric gavage measured after 168 hrs by autoradiographic analysis; type: ADME, organism-based; set-up: dose 20 mg/kg, dosed compound name [14C]Sunitinib; conditions: in vivo, po
# Spleen [12] = experiment: Drug concentration in male Lister Hooded pigmented rat spleen assessed as radioactivity per gram of tissue at 20 mg/kg administered as single dose via gastric gavage measured after 168 hrs by autoradiographic analysis; type: ADME, organism-based; set-up: dose 20 mg/kg, dosed compound name [14C]Sunitinib; conditions: in vivo, po
# Stomach = experiment: Drug concentration in male Lister Hooded pigmented rat stomach assessed as radioactivity per gram of tissue at 20 mg/kg administered as single dose via gastric gavage measured after 168 hrs by autoradiographic analysis; type: ADME, organism-based; set-up: dose 20 mg/kg, dosed compound name [14C]Sunitinib; conditions: in vivo, po
# Kidney [13] = experiment: Drug concentration in male Lister Hooded pigmented rat kidney assessed as radioactivity per gram of tissue at 20 mg/kg administered as single dose via gastric gavage measured after 168 hrs by autoradiographic analysis; type: ADME, organism-based; set-up: dose 20 mg/kg, dosed compound name [14C]Sunitinib; conditions: in vivo, po
# Zone of skin [14] = experiment: Drug concentration in female albino rat abdomen skin assessed as radioactivity per gram of tissue at 20 mg/kg administered as single dose via gastric gavage measured after 3 hrs by autoradiographic analysis; type: ADME, organism-based; set-up: dose 20 mg/kg, dosed compound name [14C]Sunitinib; conditions: in vivo, po
# Outline: (§2)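 Sprague Dawley (albino) rats, ca 7-8 weeks old, received a single gastric-gavage dose of [14C]sunitinib L-malate at 20 mg/kg (15 mg freebase/kg, 100 µCi/kg). One animal per sex killed by CO2 at 3, 6, 24, 72 and 168 h, then frozen in CO2/hexane. 30 µm sagittal sections were cut and freeze-dried. Radioactivity per gram quantified by whole-body autoradiography using regression against standards. LOQ 0.04–0.06 µg freebase equiv/g.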
# Spinal cord = experiment: Drug concentration in female albino rat spinal cord assessed as radioactivity per gram of tissue at 20 mg/kg administered as single dose via gastric gavage measured after 3 hrs by autoradiographic analysis; type: ADME, organism-based; set-up: dose 20 mg/kg, dosed compound name [14C]Sunitinib; conditions: in vivo, po
# Thymus [15] = experiment: Drug concentration in female albino rat thymus assessed as radioactivity per gram of tissue at 20 mg/kg administered as single dose via gastric gavage measured after 3 hrs by autoradiographic analysis; type: ADME, organism-based; set-up: dose 20 mg/kg, dosed compound name [14C]Sunitinib; conditions: in vivo, po
# Lung [16] = experiment: Drug concentration in female albino rat lung assessed as radioactivity per gram of tissue at 20 mg/kg administered as single dose via gastric gavage measured after 6 hrs by autoradiographic analysis; type: ADME, organism-based; set-up: dose 20 mg/kg, dosed compound name [14C]Sunitinib; conditions: in vivo, po; outline: as §1
# Zone of skin [17] = experiment: Drug concentration in female albino rat abdomen skin assessed as radioactivity per gram of tissue at 20 mg/kg administered as single dose via gastric gavage measured after 168 hrs by autoradiographic analysis; type: ADME, organism-based; set-up: dose 20 mg/kg, dosed compound name [14C]Sunitinib; conditions: in vivo, po; outline: as §2
# Heart = experiment: Drug concentration in female Lister Hooded pigmented rat heart assessed as radioactivity per gram of tissue at 20 mg/kg administered as single dose via gastric gavage measured after 24 hrs by autoradiographic analysis; type: ADME, organism-based; set-up: dose 20 mg/kg, dosed compound name [14C]Sunitinib; conditions: in vivo, po
# Outline: (§3)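 Lister Hooded (pigmented) rats, ca 7-8 weeks old, acclimated 7 days, given [14C]sunitinib L-malate by gastric gavage at 20 mg/kg (15 mg freebase/kg, 100 µCi/kg). One male and one female killed by CO2 at 24, 72, 168 and 336 h. Carcasses frozen in solid CO2/hexane and embedded in frozen cellulose. 30 µm sagittal cryosections were freeze-dried. Tissue radioactivity measured by quantitative whole-body autoradiography against calibration standards, with background subtracted.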
# Spleen [18] = experiment: Drug concentration in male albino rat spleen assessed as radioactivity per gram of tissue at 20 mg/kg administered as single dose via gastric gavage measured after 3 hrs by autoradiographic analysis; type: ADME, organism-based; set-up: dose 20 mg/kg, dosed compound name [14C]Sunitinib; conditions: in vivo, po
# [19] = Drug concentration in male albino rat preputial gland assessed as radioactivity per gram of tissue at 20 mg/kg administered as single dose via gastric gavage measured after 24 hrs by autoradiographic analysis; type: ADME, organism-based; set-up: dose 20 mg/kg, dosed compound name [14C]Sunitinib; conditions: in vivo, po
# [20] = Drug concentration in male albino rat skeletal muscle assessed as radioactivity per gram of tissue at 20 mg/kg administered as single dose via gastric gavage measured after 24 hrs by autoradiographic analysis; type: ADME, organism-based; set-up: dose 20 mg/kg, dosed compound name [14C]Sunitinib; conditions: in vivo, po
# Kidney [21] = experiment: Drug concentration in female albino rat kidney assessed as radioactivity per gram of tissue at 20 mg/kg administered as single dose via gastric gavage measured after 72 hrs by autoradiographic analysis; type: ADME, organism-based; set-up: dose 20 mg/kg, dosed compound name [14C]Sunitinib; conditions: in vivo, po; outline: as §1
# [22] = Drug concentration in female albino rat lachrymal gland assessed as radioactivity per gram of tissue at 20 mg/kg administered as single dose via gastric gavage measured after 24 hrs by autoradiographic analysis; type: ADME, organism-based; set-up: dose 20 mg/kg, dosed compound name [14C]Sunitinib; conditions: in vivo, po; outline: as §1
# Lung [23] = experiment: Drug concentration in female Lister Hooded pigmented rat lung assessed as radioactivity per gram of tissue at 20 mg/kg administered as single dose via gastric gavage measured after 24 hrs by autoradiographic analysis; type: ADME, organism-based; set-up: dose 20 mg/kg, dosed compound name [14C]Sunitinib; conditions: in vivo, po; outline: as §3
smiles,measurement,setting,value
CCN(CC)CCNC(=O)c1c(C)[nH]c(/[14CH]=C2\C(=O)Nc3ccc(F)cc32)c1C.O=C(O)C[C@H](O)C(=O)O,Radiolabel recovery,[1],0.24 ugequiv
same,Radiolabel recovery,[2],1.65 ugequiv
same,Radiolabel recovery,Zone of skin [3],0.64 ugequiv
same,Radiolabel recovery,[4],9.1%
same,Radiolabel recovery,Rattus norvegicus,1.1%
same,Radiolabel recovery,[5],6.1%
same,Radiolabel recovery,[6],87.3%
same,Radiolabel recovery,Harderian gland,17.26 ugequiv
same,Radiolabel recovery,Thymus [7],0.67 ugequiv
same,Radiolabel recovery,Zone of skin [8],5.57 ugequiv
same,Radiolabel recovery,[9],2.3 ugequiv
same,Radiolabel recovery,Zone of skin [10],3.45 ugequiv
same,Radiolabel recovery,Small intestine,5.54 ugequiv
same,Radiolabel recovery,[11],0.06 ugequiv
same,Radiolabel recovery,Spleen [12],0.06 ugequiv
same,Radiolabel recovery,Stomach,0.06 ugequiv
same,Radiolabel recovery,Kidney [13],0.06 ugequiv
same,Radiolabel recovery,Zone of skin [14],3.16 ugequiv
same,Radiolabel recovery,Spinal cord,0.28 ugequiv
same,Radiolabel recovery,Thymus [15],9.36 ugequiv
same,Radiolabel recovery,Lung [16],16.19 ugequiv
same,Radiolabel recovery,Zone of skin [17],0.26 ugequiv
same,Radiolabel recovery,Heart,0.47 ugequiv
same,Radiolabel recovery,Spleen [18],20.52 ugequiv
same,Radiolabel recovery,[19],13.66 ugequiv
same,Radiolabel recovery,[20],0.16 ugequiv
same,Radiolabel recovery,Kidney [21],0.39 ugequiv
same,Radiolabel recovery,[22],6.79 ugequiv
same,Radiolabel recovery,Lung [23],2.79 ugequiv

# From ChEMBL document CHEMBL3525900, “Pharmacokinetics, distribution, and metabolism of [14C]sunitinib in rats, monkeys, and humans” (Drug Metab Dispos, 2012)
